# Paper PMC10785272 (ACS Omega, 2023)
# Key:
# HeLa cells = test: In vitro cytotoxicity MTS assay with HeLa cells; assay type: cell-based, human; settings: HeLa cell line, 48 h incubation, mean ± SD (n = 3)
# In short: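 HeLa cells were grown in EMEM with 10% FBS, nonessential amino acids and sodium pyruvate at 37 °C in 5% CO2. They were seeded at 40000 cells/well and left 24 h, then exposed 48 h to freshly prepared medium holding test compound over 0–100 or 0–1000 µM. MTS was added for 3 h and absorbance read at 490 nm. IC50 was obtained by curve fitting; runs were in triplicate.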
# [1] = In vitro stability of FGC-Pt in mouse plasma; assay type: in vitro ADME; settings: 37 °C
# In short: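 Test compound (2.4 mg) was mixed with purchased mouse plasma (160 µL) and held at 37 °C for 0, 2, 4 and 6 h. Each mixture was diluted with saline, filtered and analysed by HPLC on a Sugar-D column with a water/methanol linear gradient at 0.5 mL/min, with UV detection at 220 nm. Results are mean ± SD, n = 3.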
# A549 cell-bearing mice [2] = test: In vivo assessment of antitumor effect and toxicity in A549 cell-bearing mice; parameters: species or system mouse; settings: 2.7 mg of Pt/kg i.v. on days 1, 8, 15, 22; n = 6
# A549 cell-bearing mice [3] = test: In vivo biodistribution; parameters: species or system mouse; settings: 4 mg of Pt/kg tail vein; for ratio of platinum concentration tumor/blood / ratio of platinum concentration tumor/bone / ratio of platinum concentration tumor/kidney / ratio of platinum concentration tumor/liver / ratio of platinum concentration tumor/muscle: A549 cell-bearing mice; for platinum accumulation in tumors: ICP-MS, mean ± SD (n = 4)
# In short: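 Male BALB/c nu/nu mice (5 weeks old, quarantined 1 week) received 1 × 10^7 A549 cells s.c. into the right shoulder. At 50 mm3 tumour volume, mice got 4 mg Pt/kg by tail vein in freshly prepared saline (n = 4/group). At 24 and 48 h, Pt in tumour, muscle, bone, blood, liver and kidney was measured by ICP-MS after acid digestion. Values are ng Pt/g tissue and tumour/organ concentration ratios.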
substance,measurement,setting,value
"cis-Dichloro [(2-Fluoro-α-D-glucopylanosidyl)propane-1,3-diamine] Platinum [FGC-Pt]",IC50,HeLa cells,447 ± 99 µM
same,half-life in mouse plasma,[1],approximately 2 h
same,"toxic side effects (body weight, loss of appetite, injection site)",A549 cell-bearing mice [2],reduces toxicity compared to that of cisplatin
same,ratio of platinum concentration tumor/blood,A549 cell-bearing mice [3]; 24 h post-injection,11.07
same,ratio of platinum concentration tumor/bone,A549 cell-bearing mice [3]; 24 h post-injection,2.93
same,ratio of platinum concentration tumor/kidney,A549 cell-bearing mice [3]; 24 h post-injection,0.29
same,ratio of platinum concentration tumor/liver,A549 cell-bearing mice [3]; 24 h post-injection,0.50
same,ratio of platinum concentration tumor/muscle,A549 cell-bearing mice [3]; 24 h post-injection,3.64
same,platinum accumulation in tumors,A549 cell-bearing mice [3]; 24 h post-injection,1058 ± 220 Pt ng/g tissue
same,ratio of platinum concentration tumor/blood,A549 cell-bearing mice [3]; 48 h post-injection,14.37
same,ratio of platinum concentration tumor/bone,A549 cell-bearing mice [3]; 48 h post-injection,3.03
same,ratio of platinum concentration tumor/kidney,A549 cell-bearing mice [3]; 48 h post-injection,0.42
same,ratio of platinum concentration tumor/liver,A549 cell-bearing mice [3]; 48 h post-injection,0.59
same,ratio of platinum concentration tumor/muscle,A549 cell-bearing mice [3]; 48 h post-injection,4.09
same,platinum accumulation in tumors,A549 cell-bearing mice [3]; 48 h post-injection,1055 ± 278 Pt ng/g tissue
